In the EternaBench riboswitch data:

Tested on: MS2 coat protein
Assay: apparent Kd, MS2 coat protein; higher = weaker binding; RNA-MaP array; FMN 200 µM where present
Summary of the method: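 Each design was made on Illumina sequencing-chip clusters by stalled E. coli RNA polymerase and titrated with SNAP-549-labelled MS2 coat protein from 0.7 or 1.5 nM, doubling to 3 µM, in the absence and then the presence of constant ligand. The buffer was 100 mM Tris-HCl pH 7.5, 80 mM KCl, 4 mM MgCl2, BSA, DTT, yeast tRNA and Tween-20. The apparent Kd is the median of filtered per-cluster fits of binding curves, with green signal normalised to red-channel RNA signal and control-cluster median Fmax.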

[1] = designed as: ON switch for flavin mononucleotide, no ligand
[2] = ligand present: flavin mononucleotide, designed as: ON switch for flavin mononucleotide
[3] = designed as: OFF switch for flavin mononucleotide, no ligand
[4] = ligand present: flavin mononucleotide, designed as: OFF switch for flavin mononucleotide

Sequence	apparent Kd [1] [nM]	apparent Kd [2] [nM]	apparent Kd [3] [nM]	apparent Kd [4] [nM]
GCCAUCGCAUGAGGAUAUGCUCCGGUUUCCGGAGCAGAAGGCAUGUCACAAGACAUGAGGAUCACCCAUGUAGUUAAGAUGGCA	185	8.88	–	–
GAUUAACAUGAGGAUCACCCAUGUGAGGAUAUGGACUGGCUCACUUUUCGAUUCCCGUCUAGAAGGCGCAUCUU	–	–	39.3	55.6
GCGUUGAACGAGAAGGCCAAUACAUGAGGAUCACCCAUGUUGUGAUGUUUUGGAGGAUAUCGAUCGUCGUCUCAUGAGCAACGC	–	–	7.47	10.2
GGUCCACAUGAGGAUCACCCAUGUCAGGAUAUACACGGCACAAUAAUAAGUGCCACCCGUAGAAGGGACGCUGG	–	–	14.8	37.6
GGUCCAUCAUGAGGAUAUGGCACCUUAUUGGUGCCAGAAGGCAUGUCUAUUGACAUGAGGAUCACCCAUGUAUUAAUUUGGACC	1040	80.7	–	–
UGAUUACGAGGAUAUACAUGAGGAUCACCCAUGUAGUCAGGGCCCAUACUCCGAGCAUGUAGAAGGCGUUGUCU	–	–	32.7	48.8
UUGGACUACGUAGGAUAUGUAGGAUUUUCCUACAUGAGGAUCACCCAUGUUAGCAUGGAAGAAGGACAGAAGGACGUGGUCCAU	782	79.3	–	–
CGUCCACAUGAGGAUCACCCAUGUGAGGAUAUCCAUACCCACAACCAAUACACAUUAUGGAGAAGGCACACACA	–	–	20.2	19.9
GUAGCCGACCAGAAGGGUGACAUGAGGAUCACCCAUGUAGAUGUGUUCCCGCUUGGGAGCCGUCCACAGGAUAUGGUUGGUUAU	54.1	38.3	–	–
UGUGCCGGAUCAGGAUAUCCACAGCGGCAAUCACAUGAGGAUCACCCAUGUGGAGAAGGGAUUCGCGAAUUAAUAUCUCGAUAA	–	–	33.5	56.6
GAGCUCAAUGAGAAGGGUUACAUGAGGAUCACCCAUGUCGACCUUGGCGUAACAGGAUAUCAUCGGGCUCAGUGCGUUGACCCA	–	–	24.9	108
GUGCUCGUGUAAGGAUAUGCAGCCGUUUCGGCUGCAGAAGGUACUAUAAUACAUGAGGAUCACCCAUGUCUCUAUAGUUUGGUG	27.4	33.1	–	–
UUGUAGUACGUAGGAUAUCAUUGAGGGUCACCCUGAGAAGGACGUGAGGACAUGAGGAUCACCCAUGUGGAUCACCCAUGUCAU	–	–	282	549
GCUCGAUGCGCUGAGAACAUGAGGAUCACCCAUGUAAAUGGUCAGGAUAUUUACGUGCUUUAUGUAGAGAAGGGACCAUCGAGC	110	27.3	–	–
ACAUGAGGAUCACCCAUGUAUACAUAGGAUAUUGGUGAUCAGGGAUGUUUUACAGGAUAUGUCUGCGAGAAGGAUGCAAGUACU	178	94.7	–	–
GGGUACAUCGGAGGAUAUCAUGUAAAUACAUGAGGAUCACCCAUGUCGAUGGAGAUAUCGGAGAUUGAGAAGGCCGAUGUACCG	102	9.9	–	–
GGAGCCGACACUGAGGAUAUUCAUAUUAAAACAUGAGGAUCACCCAUGUAGGCCAGAAGGCCUUGGGAGAAGGCAGGCCGGCUCG	377	26.5	–	–
GCGUGAAAUGUAGGAUAUGACACAGGAAACUGGUCAGAAGGACAUGAGGAUCACCCAUGUAAUAAGUUCAAGAAUAACACAUGC	–	–	33.1	75.5
CAGCGGAGCCUAGGAUAUGCGACAUGAGGAUCACCCAUGUACGCCAAAACGUCACCAUGGGUCUCGCAGAAGGAGGAAACACUG	–	–	54.7	24.3
GUCCCACAUGAGGAUCACCCAUGUGAGGAUAUGGAUUCGCUGGCCGUAGCCAGUGGAUCCAGAAGGCGCAUGAU	–	–	19.6	26.5
GGUCGUCAUAUUAACAUGAGGAUCACCCAUGUGAAAACACAUGAGGAUAUGCAUCCUAAUUGGAUGCAGAAGGCAUGGACGACC	23.7	6.49	–	–

Sequence	apparent Kd [1] [nM]	apparent Kd [2] [nM]	apparent Kd [3] [nM]	apparent Kd [4] [nM]
GCGGAGAUACAGAAGGGAUAAGCCCUGGGCUAAUCAGGAUAUGUACGACGCAUCGUACAUGAGGAUCACCCAUGUAGCCGCUUG	483	85.6	–	–
CCGGAAUCCUAGGAUAUGCUAGACGAGAGUCUAGCAGAAGGAGGAACAUGAGGAUCACCCAUGUGUCCUACCGG	–	–	17.7	21
UAAUAUUUAUAAUAUUAUUACAUUAGAAGGCUAGACAUGUGGAUACAUGAGGAUCACCCAUGUAUAGAGGAUAUAGACAUAUAU	–	–	29.5	79.9
ACAUGAGGAUCACCCAUGUCUUUAUCCGAUUCUUCAUUUACGUAGGAUAUCGUCUAUACUAUCAUCGAGAAGGACGUUCUUUAA	17.6	15.9	–	–
UGAGCCUCGUGAGGAUAUACAUGAGGAUCACCCAUGUAAUAAAGUGAACGGAGGAAGCUCCGAAUGUAGAAGGCACGAGGCUCA	–	–	60.1	372
GCAGCUAUUAUUAUACAUGAGGAUCACCCAUGUUACAUGUGUAAGGAUAUUGAUGUUUAUAUAAUCAAGAAGGUACGAUGCUGC	12.6	8.59	–	–
AAAUGCCUGUCGAUGCUCGACAUGAGGAUCACCCAUGUACAGCAGGAUAUGCAGAACAACCUCGUGCAGAAGGGCUGUACCAAU	–	–	54.3	157
GUUAUUAUUAGUUCAUACUAUAAGAUAGAAGGUGAAUAAUUGACAUGAGGAUCACCCAUGUAAUUCAAGGAUAUGUAGAUACUC	32	17.6	–	–
GCCAGAGAAGGAUAUACGAGGAUCGAGUGGUCACACCUACAACAUGAGGAUCACCCAUGUAGAAGGUUUCGGCU	–	–	13.9	16.3
GGCGAACGGGCUUACAUGAGGAUCACCCAUGUAGACUCAUGGUAGGAUAUGCUGUACUUUGUACAGCAGAAGGGCCGGUGAGCU	65.8	38.7	–	–
AGCUGUGGCCGAGGAUAUCUGUCCCAUAAAACCGAAAUAUAAUCGGACAUGAGGAUCACCCAUGUAGAGAAGGCGGUCUCAGCA	–	–	44.1	70.7
AUAUUGUGAGGAUAUGAACUAAGUAUCGAAAGAUACUAAGUUCAGAAGGCACAUGAGGAUCACCCAUGUUUCUC	–	–	76.7	729
CUUCGUAUAGAGGAUAUAGGAUACUACGGUGUCCUAGAAGGCUGUACAUGAGGAUCACCCAUGUACUUCAGAUC	–	–	11.7	13.5
AGAUAACACCAGAAGGACAUGAGGAUCACCCAUGUAGGAUAUGGGCAUCACUCGAGAAAGAAAAGACCAAAUGUACACGCGGUC	91.7	9.27	–	–
CCAUCGAGUGUGAGGAUAUGCUGGUCCAUAGAUCAGCAGAAGGCACAUGAGGAUCACCCAUGUGGAGACGGUGG	–	–	41.7	332
GAGCGAAAGCUCAAUGUCGAUAGCAGAAGGACAUCCUUUAACAUGAAAACAUGAGGAUCACCCAUGUAGGAUAUGCUAUCGACU	–	–	6.66	7.92
AGCAUGUGAGGAUAUGUGACCCUCAUCCGAAGGACGAGGGAAUAGAAGGCACAUGAGGAUCACCCAUGUGAUGA	–	–	46.2	188
CUUUAGCUAGGAUAUACAUGAGGAUCACCCAUGUUAGCGGUCCAUUGGGCCGCGGGUUGUAGAAGGAGCAUUAA	–	–	30.8	56.8
GGGACCUACGAGAAGGGCUACAUGAGGAUCACCCAUGUAAAUCUUCGGGUGGCAGGAUAUCGGCGGCUACAGGAGGGCCAGGUC	–	–	–	38.3
AACAUGUCAGGAUAUGUGACAUGGCUCUUCGGAGCAAGAUCACAGAAGGGACAUGAGGAUCACCCAUGUCGAUC	–	–	38.7	156
GGAAAUCAUGUAGGAUAUGCAUGGCGAAGCUACGCAGAAGGACAUGAGGAUCACCCAUGUUCUAGCUACCGAGUUCGGUGGCAA	–	–	21.6	114
